Shown are actives, neighbours in structure and some others; about 1.9% of the full set was active somewhere.
M5 ag: human M5 muscarinic receptor agonists, primary screen, CHO-K1 cells, Fluo-8 calcium fluorescence. Muscarinic acetylcholine receptor M5 (Homo sapiens), P08912. 360,000 tested, 0.19% active. AID 624037, 2012. activation, % at 3 µM. CHO-K1 hM5 cells; 0% DMSO wells, 100% maximal acetylcholine response;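 active = activation above the run's mean over test compounds plus 3 SD, cut at about 23% in these data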;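 note: signal is peak over basal fluorescence ratio across the kinetic read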
Target sequence (P08912 whole entry, looked up): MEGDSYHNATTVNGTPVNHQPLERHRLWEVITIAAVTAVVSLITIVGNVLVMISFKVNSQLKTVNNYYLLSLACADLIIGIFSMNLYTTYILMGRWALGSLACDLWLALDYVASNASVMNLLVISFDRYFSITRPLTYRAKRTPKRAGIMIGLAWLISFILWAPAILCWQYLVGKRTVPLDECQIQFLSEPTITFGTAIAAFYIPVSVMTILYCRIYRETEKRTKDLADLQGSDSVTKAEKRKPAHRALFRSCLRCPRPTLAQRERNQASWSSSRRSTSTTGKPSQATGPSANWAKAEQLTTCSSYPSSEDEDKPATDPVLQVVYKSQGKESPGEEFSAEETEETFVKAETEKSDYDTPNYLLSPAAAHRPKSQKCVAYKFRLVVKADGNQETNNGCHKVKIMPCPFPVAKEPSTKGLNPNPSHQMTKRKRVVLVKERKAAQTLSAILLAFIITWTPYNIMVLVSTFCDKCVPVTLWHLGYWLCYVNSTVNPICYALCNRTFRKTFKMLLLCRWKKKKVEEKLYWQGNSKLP
M5 antag: human M5 muscarinic receptor antagonists, primary screen, CHO cells, Fluo-8 calcium fluorescence; Muscarinic acetylcholine receptor M5 (Homo sapiens), P08912; CHO-hM5 cells, ACh EC80; inhibition, % at 3 µM; 360,000 tested, 0.59% active; AID 624040, 2012;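 active = inhibition above a per-plate cutoff, the mean of that plate's test compounds plus 3 SD, cut at about 27% in these data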
CHRM5 PAM: human M5 muscarinic receptor positive allosteric modulators, primary screen, CHO-K1 cells, Fluo-8 calcium fluorescence; 360,000 tested, 0.3% active; activation, % at 3 µM; AID 624038, 2012; CHO-K1 hM5, ACh EC20 PAM; 0% = ACh EC20, 100% = ACh EC100; Muscarinic acetylcholine receptor M5 (Homo sapiens), P08912;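 active = activation above the run cutoff, the mean activation of all test compounds plus 3 SD, cut at about 18% in these data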
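System: CHO-K1 hM5 cells. Reagent: acetylcholine, EC20 level. Compound dosing: single dose, 3 µM nominal final test concentration. Timing: Post-acetylcholine fluorescence recording 140 s. Detection: Fluo-8 calcium fluorescence. Read-out: % activation, ACh-normalized. Benchmarks: ACh EC20 and EC100 wells. Repeats: singlicate, one well per test compound.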
M4 antag: human M4 muscarinic receptor antagonists, primary screen, CHO cells, Fluo-8 calcium fluorescence | CHO-hM4 cells, ACh EC80 | inhibition, % at 3 µM | 360,000 tested, 0.73% active | AID 624125, 2012;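 active = inhibition above its plate's cutoff, the mean inhibition of sample wells plus 3 SD, cut at about 27% in these data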
M4 PAM: human M4 muscarinic receptor positive allosteric modulators, primary screen, CHO-K1 cells, Fluo-8 calcium fluorescence; activation, % at 3 µM; CHO-K1 hM4/Gqi5, ACh EC20; 0% = ACh EC20, 100% = maximal ACh; Muscarinic acetylcholine receptor M4 (Homo sapiens), P08173; 360,000 tested, 0.4% active;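 active = activation above its plate's cutoff, the mean activation of sample wells plus 3 SD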
CHRM4 agonist: human M4 muscarinic receptor agonists, primary screen, CHO-K1 cells, Fluo-8 calcium fluorescence | CHO-K1 hM4/Gqi5; vehicle 0%, full acetylcholine response 100% | AID 624127, 2012 | 360,000 tested, 0.14% active | activation, % at 3 µM;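 active = activation above the run mean over all test wells plus 3 SD, cut at about 32% in these data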;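 note: peak over basal fluorescence ratio per well then scaled between controls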
A number is an active result; - = inactive.

SMILES | M5 ag | M5 antag | CHRM5 PAM | M4 antag | M4 PAM | CHRM4 agonist
COc1ccc(C(C[N+](=O)[O-])c2c(C)[nH]c3ccccc23)cc1OC (stereo not drawn) | - | - | 19 | - | - | -
CC(C)(C)C(O)(CC#CCN1CCCC1)c1ccccc1 (stereo not drawn) | - | 34.3 | - | - | - | -
CCCCCC#CCN1CCN(C23CC4CC(CC(C4)C2)C3)CC1 | - | - | - | 30.0 | - | -
CC1Cc2cc(-c3csc(NC(=O)Cc4cccs4)n3)ccc2N1S(C)(=O)=O (stereo not drawn) | - | - | - | 29 | - | -
COc1ccccc1C(=O)NC(CCSC)C(=O)OC(C)C(=O)NC1CC1 (stereo not drawn) | - | - | - | - | - | -
CCc1nc2c(OCCn3cccc3)cccn2c1N(C)C(=O)c1ccco1 | - | - | - | - | - | -
COc1ccc(-[n+]2c(C)cc(/C=C3\Sc4ccccc4N3C)cc2C)cc1 | - | 48.5 | - | 49.5 | - | -
CCCCNc1c(-c2ccc(SC(C)CC)c(OC)c2)nc2ccc(C)cn12 (stereo not drawn) | - | 37 | - | 55 | - | -
CCNc1nc(NC(C)(C)C)nc(N2CCCCC2)n1 | - | 60.7 | - | 44.7 | - | -
COc1cccc(N2C(=O)Nc3ccc(Br)cc3C2(O)C(=O)NCCCN(C)C)c1 (stereo not drawn) | - | - | - | - | - | -
CCC1CN2CCc3cc(OC)c(OC)cc3C2CC1CC1c2cc(OC)c(OC)cc2CCN1C(=O)C(Cc1c[nH]c2ccccc12)NC(=O)OC(C)(C)C (stereo not drawn) | - | 26.9 | - | - | - | -
Cc1ccccc1NC(=S)NC(=O)/C=C/c1ccco1 | - | - | 22 | - | - | -
Cc1ccc(SCC(=O)Nc2ccc(S(=O)(=O)Nc3ncccn3)cc2)cc1 | - | - | - | - | - | -
O=C(NC(=S)Nc1ccc(O)cc1)C1CCCC1 | - | - | - | - | - | -
COc1cc(CCC(=O)OCC(=O)Nc2ncc(Cl)cc2Cl)cc(OC)c1OC | - | - | - | - | - | -
O=C(NN=C1CCCC1)c1sc2ccccc2c1Cl | - | - | - | - | - | -
O=C(NCCCN1CCOCC1)c1ccc(Sc2cccc(Cl)c2)c([N+](=O)[O-])c1 | - | - | - | 47 | - | -
Nc1c(C(=O)N2CCOCC2)sc2nc3c(cc12)CCC3 | - | - | - | 35 | - | -
CCOC(=O)c1ccc(NC(=S)N2CCSC2c2ccc(Br)cc2)cc1 (stereo not drawn) | - | - | - | 28 | - | 46
O=C(NCCCN1CCOCC1)c1ccc(Cl)c([N+](=O)[O-])c1 | - | - | - | - | - | -
CCCCC(=O)NC(=S)NNC(=O)c1ccc(Cl)cc1Cl | - | - | - | - | - | -
O=C(O)CCCC(=O)N1CCCC1 | - | - | 20.6 | - | - | -
CCN(CC)CCOC(=O)C1(c2ccccc2)CCCC1 | - | 99 | - | 98 | - | -
NS(=O)(=O)c1ccc(CCNC(=O)c2ccc([N+](=O)[O-])s2)cc1 | - | - | - | - | - | -
COc1ccc(S(=O)(=O)n2nc(OC(=O)c3ccccc3)cc2N)cc1 | - | - | - | - | - | -
SMILES | M5 ag | M5 antag | CHRM5 PAM | M4 antag | M4 PAM | CHRM4 agonist
CCO[C@H]1OC(C(=O)NCc2nc3ccccc3[nH]2)=C[C@@H](C2CC2)[C@@H]1CCCO | - | - | - | - | 24 | -
CCN(CC)CCNC(=O)c1ccc(NC(=O)c2ccc(S(=O)(=O)N3CCCCCC3)cc2)cc1 | - | - | - | - | - | -
CN(C)CCCNc1nc2cc(-c3cnn(C)c3)sc2c(=O)n1C | - | - | - | - | - | -
CC(C)(C)C1(C)OC(=O)C(=Cc2ccc(OCC(=O)Nc3ccccc3)cc2)C(=O)O1 (stereo not drawn) | - | - | - | - | 30 | -
O=C(NCC1CCCO1)c1cccc(S(=O)(=O)Nc2ccc(SC(F)F)cc2)c1 (stereo not drawn) | - | - | - | - | - | -
CC(=O)NS(=O)(=O)c1ccc(NC(=O)CSc2ccc(C)cc2)cc1 | - | - | - | - | 19 | -
COc1ccc([C@H]2C(C#N)=C([S-])N[C@](C)(O)[C@@H]2[n+]2ccccc2)cc1 | - | - | - | 40.4 | - | -
CCN1/C(=C/c2ccc3cc(C)ccc3[n+]2CC)Sc2cc(C)c(C)cc21 | - | 41 | - | 31 | - | -
Cn1c(SCc2c(Cl)cccc2Cl)nnc1-c1ccc2nonc2c1 | - | - | - | - | 26 | -
FC(F)(F)c1cccc(NC(=S)NCC2COc3ccccc3O2)c1 (stereo not drawn) | - | 32 | - | - | - | -
CCOC(=O)c1sc(NNC(=O)c2ccc(F)cc2)nc1C | - | - | 25 | - | - | -
Cc1ccc(C(=O)COC(=O)CNC(=O)c2ccccc2)s1 | - | - | - | - | 22 | -
COc1cccc(N=Nc2ccc(O)c3ncccc23)c1 | 54 | 28 | - | 34 | - | -
COc1ccc(C/C(C)=N/NC(=O)c2ccc(Cl)cc2)cc1 | - | - | - | - | - | -
COc1ccccc1C(CNc1ncnc2sc(C)c(C)c12)N(C)C (stereo not drawn) | - | 57.2 | - | - | - | -
O=C(CCCC(=O)N1CCCC1)N1CCCC1 | - | - | - | - | - | -
NC(=O)C1CCN(C(=O)COc2ccc(Nc3ccccc3)cc2)CC1 | - | - | - | - | - | -
O=C1CCC/C(=N/NC(=O)c2sc3ccccc3c2Cl)C1 | 24 | - | - | - | - | -
C=CCNC(=O)c1ccsc1N | - | - | - | - | - | -
CCOc1cccc(C2C(C(=O)c3cccs3)=C(O)C(=O)N2Cc2cccnc2)c1 (stereo not drawn) | - | - | 29 | - | - | -
COc1ccccc1NC(=O)Nc1nc(C(N)Cc2ccccc2)cs1 (stereo not drawn) | - | - | - | - | - | -
CS(=O)(=O)N(CC(=O)Nc1ccccc1C(=O)NCCc1ccccc1)c1ccc2c(c1)OCCO2 | - | - | - | 41.3 | - | -
O=C(NCC1CCCO1)c1cccc2c1C(=O)c1ccc(N3CCC(Cc4ccccc4)CC3)cc1S2(=O)=O (stereo not drawn) | 43 | 34 | - | 35 | - | 73
CCCCN(CC)C(=O)c1cc2cc3ccc(OC)cc3nc2o1 | - | - | 41.7 | - | - | -

Screens (PubChem BioAssay)
